We go through 4 molecules from ChEMBL document CHEMBL1142098, “A xanthocillin-like alkaloid from the insect pathogenic fungus Cordyceps brunnearubra BCC 1395” (J Nat Prod, 2007).

Activity calls are given as the source filed them. No cut-off for these calls is given here.

Data set [1] has as its system Plasmodium falciparum. Put plainly: Antimalarial activity against multidrug-resistant Plasmodium falciparum K1. The format is functional, organism-based. Summed up:
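Microculture radioisotope assay against the multidrug-resistant K1 strain of P. falciparum, with IC50 read out. Dihydroartemisinin was run as the reference standard in the same assay system.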

Data set [2] is described as follows: Cytotoxicity against human BC cells upto 56 uM. The format is cell-based. The following applies: for Activity: human, bc. Summed up: (§1)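 Cytotoxicity was measured by a colorimetric method on purified compounds. The cells were human epidermoid carcinoma (KB), human breast cancer (BC), human lung cancer (NCI-H187) and African green monkey kidney fibroblast (Vero) cells.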

Data set [3] concerns KB. As to the kind of experiment: Cytotoxicity against human KB cells upto 56 uM. Format: cell-based. The essentials:
as §1

A short description of data set [4]: Cytotoxicity against human NCI-H187 cells upto 56 uM. Format: cell-based. Summed up: as §1
For data set [5], the system named is Vero. Put plainly: Cytotoxicity against Vero cells upto 140 uM. The note with it: chlorocebus sabaeus. Format: cell-based. Summed up:
as §1

For `COc1ccc(/C=C(/C(=C/c2ccc(OC)c(OC)c2)N(C)C=O)N(C)C=O)cc1OC`, the result in data set [1] was inactive. Besides, the Activity result in data set [2], in data set [3], in data set [4] and in data set [5] was “Not Active” in each case.

For `CC(=O)O/C=N/C(=C\c1ccc(OC(C)=O)c(OC(C)=O)c1)C(=C/c1ccc(OC(C)=O)c(OC(C)=O)c1)/N=C/OC(C)=O`, the result in data set [1] was inactive. Also, the Activity entry in data set [2], in data set [3], in data set [4] and in data set [5] was “Not Active” throughout.

By IC50 is commonly meant the concentration that gives 50% inhibition. The molecule `C[C@H]1[C@@H](O)O[C@@H]2O[C@@]3(C)CC[C@H]4[C@H](C)CC[C@@H]1[C@@]24OO3` [ARTENIMOL] gave a concentration for half-maximal inhibition (IC50) in data set [1] of 0.0042 µM.

In the case of `O=CNC(=C\c1ccc(O)c(O)c1)/C(=C/c1ccc(O)c(O)c1)NC=O` [CORDYFORMAMIDE], the IC50 in data set [1] was found to be 18 µM; in data set [2] (Homo sapiens, BC) it was 39 µM. Besides, the Activity result in data set [3], in data set [4] and in data set [5] was “Not Active” in each case.
